{"data": "Experimental data gathered from unrelated publications", "target": "Serine/threonine-protein kinase 10 (STK10, Homo sapiens, UniProt O94804)", "note": "Each line is one published result; the experiments were not run side by side."}
{"Compound": "Cc1nn(C)cc1-c1nc2c(N3CCN(Cc4ccc(Cl)cc4)CC3)c(Cl)cnc2[nH]1", "observed": "binding", "technique": "competition with immobilised ligand", "concentration": "1 µM", "quantity": "remaining binding", "result": "100%"}
{"Compound": "Nc1ncc(-c2nc(N3CCOCC3)nc(N3CCOCC3)n2)c(C(F)F)n1", "observed": "binding", "technique": "competition with immobilised ligand", "concentration": "10 µM", "quantity": "remaining binding", "result": "64%"}
{"Compound": "Cn1cncc1[C@@](O)(COc1ccc(C#N)cc1-c1ccc(OC(F)(F)F)cc1)c1ccc(C#N)cc1", "observed": "cell-free assay", "technique": "competition with immobilised ligand", "concentration": "1 µM", "quantity": "remaining binding", "result": "100%"}
{"Compound": "COc1ncccc1-c1cnn2ccc(N3CCN(C(=O)OC(C)C)CC3)nc12", "observed": "binding", "technique": "competition with immobilised ligand", "concentration": "1 µM", "quantity": "remaining binding", "result": "63%"}
{"Compound": "O=c1[nH]c2ccccc2n1C1CCN(Cc2ccc(-c3[nH]c4cc5ncnc5cc4nc3-c3ccccc3)cc2)CC1", "observed": "cell-free assay", "concentration": "0.5 µM", "quantity": "remaining signal", "result": "92.6%"}
{"Compound": "COc1cc(Nc2ncc(F)c(Nc3ccc4c(n3)NC(=O)C(C)(C)O4)n2)cc(OC)c1OC", "observed": "binding", "concentration": "10 µM", "quantity": "inhibition", "result": "100%"}
{"Compound": "CC(C)(C)c1cc(C=C(C#N)C#N)cc(Br)c1O", "observed": "enzyme activity", "action": "inhibitor", "concentration": "0.5 µM", "quantity": "remaining activity", "result": "95.4%"}
{"Compound": "N#CC1(c2ccccn2)CCN(Cc2cc(C(=O)O)c(=O)n3ccccc23)CC1", "observed": "cell-free assay", "technique": "competition with immobilised ligand", "concentration": "1 µM", "quantity": "remaining binding", "result": "100%"}
